The text below walks through data of ChEMBL document CHEMBL1157464, “1-[(3-Aryloxy-3-aryl)propyl]-1H-imidazoles, new imidazoles with potent activity against Candida albicans and dermatophytes. Synthesis, structure-activity relationship, and molecular modeling studies” (J Med Chem, 2008).

For experiment [1], the system named is Candida albicans. The experiment in a line: Antifungal activity against Candida albicans ATCC 10261 at 35 degC after 48 to 96 hrs by broth microdilution test. The class given is functional. Summed up:
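Minimal fungicidal concentration for Candida. […] MFC is the lowest concentration allowing fewer than two colonies (99% killing).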

The test system of the next experiment is Candida parapsilosis. The experiment in a line: Antifungal activity against Candida parapsilosis ATCC 22019 at 35 degC after 48 hrs by broth microdilution test. The experiment is classed as functional. Summed up: (§1)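 Broth microdilution per NCCLS M27-A2. Stocks in 100% DMSO, diluted in RPMI 1640 with 0.165 M MOPS at pH 7.0; final range 0.25–128 µg/mL. Inoculum 1000–5000 cells/mL from SDA subcultures. […] C. parapsilosis ATCC22019 served as QC strain.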

Experiment [2] deals with Candida albicans. The experiment in a line: Antifungal activity against Candida albicans ATCC 10261 at 35 degC after 48 hrs by broth microdilution test. The class given is functional. An outline of the steps:
as §1
For orientation: Broth dilution looks for growth in wells or tubes with falling amounts of substance.

Experiment [3] concerns Arthrodermataceae. In words: Antifungal activity against dermatophytes at 28 degC after 5 days by broth microdilution test. Conditions: for MFC: Arthrodermataceae.
Experiment [4] deals with Arthrodermataceae. In words: Antifungal activity against dermatophytes at 28 degC after 7 days by broth microdilution test. The experiment is classed as functional. Particulars: 168 h. Summed up:
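Ten clinical isolates (two M. canis, five M. gypseum, three T. mentagrophytes) tested by NCCLS M38-A broth microdilution in MOPS-buffered RPMI 1640, pH 7.0, over 0.25–128 µg/mL. Conidial/hyphal suspension from PDA slants (28 °C, 7 days) adjusted to 65–70% transmittance at OD530, then diluted 1:50.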

For experiment [5], the system named is Arthrodermataceae. The experiment in a line: Antifungal activity against dermatophytes at 28 degC after 48 to 96 hrs by broth microdilution test.
[6] abbreviates: Candida albicans, ATCC 10261, read-out: MFC.
Setting [7] is: Lodderomyces parapsilosis, ATCC 22019, 48 h, read-out: MFC.
[8] abbreviates: Lodderomyces parapsilosis, ATCC 22019, 48 h, read-out: MIC.
Setting [9] is: Candida albicans, ATCC 10261, 48 h, read-out: MIC.
[10] abbreviates: Candida albicans, ATCC 10261, 48 h, read-out: MIC50.
The mark [11] stands for this setting: Candida albicans, ATCC 10261, 48 h, read-out: MIC90.

As usually defined, the MFC is the lowest tested concentration that kills the fungus rather than only halting it. Broadly, the MIC is the lowest concentration found to suppress growth. As usually defined, the MIC50 is an inhibitory concentration at the 50% level, which refers to growth in some studies and to a panel of isolates in others. For orientation: MIC90 means the lowest concentration that inhibits either 90% of growth or 90% of the strains tested, depending on the study.

≈ marks a conversion by molar mass, not a printed value.

Consider `Cc1ccc(C(CCn2ccnc2)Oc2c(Cl)cccc2Cl)cc1` (configuration not stated), for which the MFC50 against Candida albicans [1] turned out to be 32 µg/mL (≈ 88.6 µM). The compound further gave an MFC90 with Candida albicans [1] of 128 µg/mL (≈ 354 µM). In addition, the minimal fungicidal concentration (MFC) in the experiment with Candida albicans [1] (setting [6]) was determined as 62.9 µg/mL (≈ 174 µM); with Candida parapsilosis (setting [7]), 16 µg/mL (≈ 44.3 µM). For the same compound, the values for the minimal inhibitory concentration (MIC) with Candida parapsilosis (setting [8]) and in the experiment with Candida albicans [2] (setting [9]) were 1 µg/mL (≈ 2.77 µM) and 42 µg/mL (≈ 116 µM), respectively. Moreover, in the experiment with Candida albicans [2] (setting [10]), the MIC50 is 8 µg/mL (≈ 22.1 µM). For the same compound, the MIC90 in the experiment with Candida albicans [2] (setting [11]) is 128 µg/mL (≈ 354 µM).

For the compound `OC(CCn1ccnc1)(c1ccccc1)c1ccccc1`, the MFC50 against Candida albicans [1] came to 128 µg/mL (≈ 460 µM). In the experiment on Candida albicans [1], the MFC90 was 128 µg/mL (≈ 460 µM). The MFC with Candida albicans [1] (setting [6]) turned out to be 128 µg/mL (≈ 460 µM); with Candida parapsilosis (setting [7]) it was 64 µg/mL (≈ 230 µM). The MIC in the experiment on Candida parapsilosis (setting [8]) is 32 µg/mL (≈ 115 µM); in the experiment on Candida albicans [2] (setting [9]), 114 µg/mL (≈ 410 µM). In the experiment on Candida albicans [2] (setting [10]), the MIC50 came to 128 µg/mL (≈ 460 µM). In addition, in the experiment with Candida albicans [2] (setting [11]), the MIC90 is 128 µg/mL (≈ 460 µM).

In the case of `Clc1ccc(OC(CCn2ccnc2)c2ccccc2)c(Cl)c1` (single isomer, unassigned; (-)), in the experiment with Candida albicans [1], the minimum fungicidal concentration (MFC) worked out at 28.6 µg/mL (≈ 82.4 µM), the MFC50 stood at 32 µg/mL (≈ 92.2 µM) and the MFC90 stood at 32 µg/mL (≈ 92.2 µM). In the experiment on Candida parapsilosis, this compound yielded an MFC of 8 µg/mL (≈ 23 µM) and an MIC of 1 µg/mL (≈ 2.88 µM). In the experiment on Candida albicans [2], this compound had a minimum inhibitory concentration (MIC) of 11.8 µg/mL (≈ 34 µM) and an MIC90 of 16 µg/mL (≈ 46.1 µM).

Consider `Cc1ccc(C(CCn2ccnc2)Oc2ccc(C(C)C)cc2)cc1` (configuration not stated), for which the MFC50 in the experiment on Candida albicans [1] came out at 32 µg/mL (≈ 95.7 µM). Also, the MFC90 with Candida albicans [1] turned out to be 64 µg/mL (≈ 191 µM). Moreover, the values for the MFC in the experiment on Candida albicans [1] (setting [6]) and in the experiment on Candida parapsilosis (setting [7]) were 32 µg/mL (≈ 95.7 µM) and 16 µg/mL (≈ 47.8 µM), respectively. Further, the minimal inhibitory concentration (MIC) turned out to be 2 µg/mL (≈ 5.98 µM) in the experiment with Candida parapsilosis (setting [8]) and 16.6 µg/mL (≈ 49.6 µM) in the experiment on Candida albicans [2] (setting [9]). For the same compound, in the experiment on Candida albicans [2] (setting [10]), the MIC50 was 16 µg/mL (≈ 47.8 µM). The MIC90 with Candida albicans [2] (setting [11]) is 32 µg/mL (≈ 95.7 µM).

Regarding `Clc1cc(Cl)cc(OC(CCn2ccnc2)c2ccccc2)c1` (configuration not stated), the results for the MFC90 in the experiment with Arthrodermataceae [3] and against Candida albicans [1] were 16 µg/mL (≈ 46.1 µM) and 64 µg/mL (≈ 184 µM), respectively. Moreover, the MFC is 15 µg/mL (≈ 43.2 µM) in the experiment on Arthrodermataceae [3], 29.8 µg/mL (≈ 85.8 µM) with Candida albicans [1] (setting [6]) and 4 µg/mL (≈ 11.5 µM) in the experiment with Candida parapsilosis (setting [7]). For the same compound, the results for the minimal inhibitory concentration (MIC) in the experiment on Arthrodermataceae [4], in the experiment on Candida parapsilosis (setting [8]) and in the experiment on Candida albicans [2] (setting [9]) were 7.2 µg/mL (≈ 20.7 µM), 0.5 µg/mL (≈ 1.44 µM) and 13.8 µg/mL (≈ 39.7 µM), respectively. Further, the figures for the MIC50 against Arthrodermataceae [4] and with Candida albicans [2] (setting [10]) were 8 µg/mL (≈ 23 µM) and 16 µg/mL (≈ 46.1 µM), respectively. Also, the MIC90 in the experiment on Arthrodermataceae [4] was 8 µg/mL (≈ 23 µM); in the experiment with Candida albicans [2] (setting [11]), 16 µg/mL (≈ 46.1 µM). The MFC50 with Candida albicans [1] was 32 µg/mL (≈ 92.2 µM); with Arthrodermataceae [5], 16 µg/mL (≈ 46.1 µM).

The compound `Cc1ccc(C(CCn2ccnc2)Oc2ccc(C)cc2C)cc1` (configuration not stated) registered an MFC50 against Candida albicans [1] of 64 µg/mL (≈ 200 µM). Besides, the MFC90 against Candida albicans [1] was determined as 64 µg/mL (≈ 200 µM). In addition, the MFC in the experiment on Candida albicans [1] (setting [6]) was found to be 62 µg/mL (≈ 193 µM); in the experiment with Candida parapsilosis (setting [7]), 32 µg/mL (≈ 99.9 µM). For the same compound, the values for the MIC in the experiment on Candida parapsilosis (setting [8]) and in the experiment on Candida albicans [2] (setting [9]) were 8 µg/mL (≈ 25 µM) and 46.5 µg/mL (≈ 145 µM), respectively. Further, the MIC50 with Candida albicans [2] (setting [10]) is 32 µg/mL (≈ 99.9 µM). Further, in the experiment on Candida albicans [2] (setting [11]), the MIC90 was determined as 64 µg/mL (≈ 200 µM).

In the case of `Fc1ccc(C(CCn2ccnc2)Oc2c(Cl)cccc2Cl)cc1` (configuration not stated), the MFC90 against Arthrodermataceae [3] is 16 µg/mL (≈ 43.8 µM); with Candida albicans [1], 128 µg/mL (≈ 350 µM). The minimal fungicidal concentration (MFC) in the experiment with Arthrodermataceae [3] came to 15 µg/mL (≈ 41.1 µM); in the experiment on Candida albicans [1] (setting [6]), 78.9 µg/mL (≈ 216 µM); with Candida parapsilosis (setting [7]) it was 32 µg/mL (≈ 87.6 µM). In addition, the minimum inhibitory concentration (MIC) against Arthrodermataceae [4] amounted to 6.4 µg/mL (≈ 17.5 µM); in the experiment on Candida parapsilosis (setting [8]), 4 µg/mL (≈ 11 µM); in the experiment with Candida albicans [2] (setting [9]), 36.1 µg/mL (≈ 98.8 µM). For the same compound, the MIC50 against Arthrodermataceae [4] and in the experiment on Candida albicans [2] (setting [10]) was 8 µg/mL (≈ 21.9 µM) throughout. The MIC90 worked out at 8 µg/mL (≈ 21.9 µM) against Arthrodermataceae [4] and 64 µg/mL (≈ 175 µM) in the experiment with Candida albicans [2] (setting [11]). Also, the results for the MFC50 in the experiment on Candida albicans [1] and with Arthrodermataceae [5] were 32 µg/mL (≈ 87.6 µM) and 16 µg/mL (≈ 43.8 µM), respectively.

In turn, `Cc1ccc(OC(CCn2ccnc2)c2ccccc2)cc1` (single isomer, unassigned; (+)) registered a minimum fungicidal concentration (MFC) in the experiment on Candida albicans [1] of 14.9 µg/mL (≈ 51 µM). In the experiment on Candida parapsilosis, this compound came in with an MFC of 8 µg/mL (≈ 27.4 µM) and an MIC of 1 µg/mL (≈ 3.42 µM). In the experiment with Candida albicans [2], the minimal inhibitory concentration (MIC) is 6.5 µg/mL (≈ 22.2 µM) and the MIC90 was found to be 8 µg/mL (≈ 27.4 µM).

`Clc1ccc(OC(CCn2ccnc2)c2ccc(Cl)cc2Cl)c(Cl)c1` (configuration not stated): in the experiment with Candida albicans [1], the MFC50 amounted to 64 µg/mL (≈ 154 µM). The MFC90 against Candida albicans [1] was 64 µg/mL (≈ 154 µM). The MFC in the experiment on Candida albicans [1] (setting [6]) and with Candida parapsilosis (setting [7]) was 64 µg/mL (≈ 154 µM) throughout. The MIC worked out at 8 µg/mL (≈ 19.2 µM) with Candida parapsilosis (setting [8]) and 51 µg/mL (≈ 123 µM) with Candida albicans [2] (setting [9]). In the experiment with Candida albicans [2] (setting [10]), the MIC50 amounted to 64 µg/mL (≈ 154 µM). Besides, in the experiment with Candida albicans [2] (setting [11]), the MIC90 came out at 64 µg/mL (≈ 154 µM).

For the compound `Clc1ccc(OC(CCn2ccnc2)c2ccccc2)c(Cl)c1` (stereo in doubt; (+)-14a), in the experiment with Candida albicans [1], the minimal fungicidal concentration (MFC) is 7.4 µg/mL (≈ 21.3 µM) and the MFC90 was found to be 8 µg/mL (≈ 23 µM). In the experiment on Candida parapsilosis, this compound had an MFC of 4 µg/mL (≈ 11.5 µM) and an MIC of 0.5 µg/mL (≈ 1.44 µM). In the experiment on Candida albicans [2], the minimal inhibitory concentration (MIC) was found to be 3.2 µg/mL (≈ 9.22 µM), the MIC50 was 4 µg/mL (≈ 11.5 µM) and the MIC90 turned out to be 4 µg/mL (≈ 11.5 µM).
